One test has as its system A549. As to the kind of experiment: Cytotoxicity against human A549 cells after 72 hrs by MTS assay. Type of test: functional, cell-based. As to conditions: A549, 72 h. For orientation: Tetrazolium assays rely on reduction of a dye to a coloured formazan, in cell work by metabolically active cells.
A further test has as its system MDA-MB-468. As to the kind of experiment: Cytotoxicity against human MDA-MB-468 cells after 72 hrs by MTS assay. Type of test: functional, cell-based. As to conditions: MDA-MB-468, 72 h.
For the next test, the system named is DU-4475. As to the kind of experiment: Cytotoxicity against human DU4475 cells after 72 hrs by MTS assay. The test is classed as functional, cell-based. The note with it: DU-4475, 72 h.
Test [1] is described as follows: Cytotoxicity against human A2780DDP cells after 72 hrs by MTS assay. The test is classed as functional, cell-based.
The subject of another test is MDA-MB-231. As to the kind of experiment: Cytotoxicity against human MDA-MB-231 cells after 72 hrs by MTS assay. Type of test: functional, cell-based. The note with it: MDA-MB-231, 72 h.
Another test concerns CCRF-CEM. As to the kind of experiment: Cytotoxicity against human CCRF-CEM cells after 72 hrs by MTS assay. The test is classed as functional, cell-based.
The next test concerns PC-3. As to the kind of experiment: Cytotoxicity against human PC3 cells after 72 hrs by MTS assay. The note with it: PC-3, 72 h. The test is classed as functional, cell-based.
The test system of the next test is DU-145. As to the kind of experiment: Cytotoxicity against human DU145 cells after 72 hrs by MTS assay. Type of test: functional, cell-based. The note with it: DU-145, 72 h.
The next test deals with HCT-116. As to the kind of experiment: Cytotoxicity against human HCT116 cells after 72 hrs by MTS assay. The test is classed as functional, cell-based. The note with it: HCT-116, 72 h.
Test [2] is described as follows: Cytotoxicity against human LNCaP-FGC cells after 72 hrs by MTS assay. The test is classed as functional, cell-based. The note with it: LNCaP-Clone-FGC.
For another test, the system named is BT-549. As to the kind of experiment: Cytotoxicity against human BT549 cells after 72 hrs by MTS assay. Type of test: functional, cell-based. As to conditions: BT-549, 72 h.
The species entered for test [3] is Homo sapiens. As to the kind of experiment: Induction of apoptosis in human A2780DDP cells assessed as PARP cleavage at 10 uM after 24 hrs by flow cytometry. Type of test: functional, cell-based. In outline: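 A2780/DDP-S ovarian cancer cells were exposed at 1.0, 3.0 and 10 µM for 24 or 48 h. Apoptosis was scored by flow cytometry as the presence of cleaved PARP, a marker of caspase activation.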
(In general: Flow cytometry measures light scatter and fluorescence of single cells or particles in a stream.)

For the next test, the system named is Plasmodium falciparum. As to the kind of experiment: Antimalarial activity against Plasmodium falciparum. Type of test: functional, organism-based. In outline: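 Parasite proliferation was read out with a SYBR Green-based assay.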
Test [4] in a line: Cell cycle arrest in human A2780DDP cells at 10 uM after 24 hrs using propidium iodine staining by flow cytometry. The test is classed as functional, cell-based. In outline:
(§1)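 A2780/DDP-S ovarian cancer cells were treated at 1.0, 3.0 and 10 µM for 24 or 48 h. DNA was stained with propidium iodide and cell-cycle distribution was analysed by flow cytometry.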

The test system of test [5] is Mycobacterium tuberculosis. As to the kind of experiment: Antimicrobial activity against Mycobacterium tuberculosis H37Rv by microplate alamar blue assay. The test is classed as functional, organism-based. In outline:
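M. tuberculosis H37Rv (ATCC 27294) tested by microplate alamar blue assay.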
Background: Alamar Blue is a resazurin reagent that responds to reducing activity.

The species entered for test [6] is Homo sapiens. As to the kind of experiment: Induction of apoptosis in human A2780DDP cells assessed as PARP cleavage at 10 uM after 48 hrs by flow cytometry. The test is classed as functional, cell-based.
For a further test, the system named is Candida albicans. As to the kind of experiment: Antifungal activity against amphotericin-resistant Candida albicans ATCC 90873. The test is classed as functional.
The test system of another test is Enterococcus faecium. As to the kind of experiment: Antibacterial activity against vancomycin-resistant Enterococcus faecium ATCC 700221. Type of test: functional.
The nature of test [7]: Cell cycle arrest in human A2780DDP cells at 10 uM after 48 hrs using propidium iodine staining by flow cytometry. The test is classed as functional, cell-based. In outline:
as §1

The subject of a further test is Staphylococcus aureus. As to the kind of experiment: Antibacterial activity against methicillin-resistant Staphylococcus aureus ATCC 33591. Type of test: functional.

Values after ≈ are worked out from the molar mass of the structure shown. Active and inactive are the calls of the source. The calls are words filed in the database; no cut-off is given here.

Turning to `CC(=O)N[C@H]1[C@H](OC[C@]23CC[C@H](O)C=C2CC[C@@H]2[C@@H]3CC[C@]3(C)[C@@H]([C@H](C)CCCC(C)C)CC[C@@H]23)O[C@H](CO)[C@@H](O)[C@@H]1O`, the IC50 was more than 25 µM in the test with A549; 7.13 µM with MDA-MB-468; 6.12 µM in the test on DU-4475; 8.98 µM in test [1]; 10.2 µM in the test with MDA-MB-231; 10.7 µM in the test with CCRF-CEM. Also, the IC50 is 9.61 µM in the test on PC-3; more than 25 µM with DU-145; more than 25 µM with HCT-116; 21.4 µM in test [2]; 10.1 µM in the test on BT-549.

On to `CC(C)CCC[C@@H](C)[C@H]1CC[C@H]2[C@@H]3CCC4=CC(=O)CC[C@]4(CO[C@@H]4O[C@H](CO)[C@@H](O)[C@H](O)[C@H]4O)[C@H]3CC[C@]12C`, for which the IC50 with A549 is 0.93 µM; in the test with MDA-MB-468, 0.86 µM; in the test on DU-4475, 1.29 µM; in [1], 1.39 µM; in the test on Plasmodium falciparum it was more than 40 µM; in [5], more than 40 µM. Further, the concentration for half-maximal inhibition (IC50) in the test on MDA-MB-231 turned out to be 1.27 µM; in the test with CCRF-CEM, 1.97 µM; with PC-3, 3.44 µM; with DU-145, 1.31 µM; in the test with HCT-116, 3.13 µM; in test [2] it was 3.4 µM. The compound also showed an IC50 in the test on BT-549 of 1.26 µM. Also, the outcome (in the test filed under Homo sapiens [3]; in test [4]; in the test filed under Homo sapiens [6]; in [7]) was inactive. Inhibition of growth against Candida albicans (MIC) required 25 mg/L (≈ 44.4 µM). In the test with Enterococcus faecium, the Activity stood at 6.3 µg/mL.

On to `CC(C)CCC[C@@H](C)[C@H]1CC[C@H]2[C@@H]3CCC4=C[C@@H](O)CC[C@]4(CO[C@@H]4O[C@H](CO)[C@@H](O)[C@H](O)[C@H]4O)[C@H]3CC[C@]12C`, for which the IC50 with A549 was more than 25 µM; in the test on MDA-MB-468, 6.69 µM; in the test with DU-4475, 6.09 µM; in test [1], more than 25 µM; in the test on MDA-MB-231, 16.9 µM; in the test on CCRF-CEM, 9.82 µM. Besides, the IC50 in the test on PC-3 was more than 25 µM; with DU-145 it was more than 25 µM; in the test with HCT-116, more than 25 µM; in test [2], 24.2 µM; with BT-549 it was 11.9 µM.

In the case of `CC(=O)N[C@H]1[C@H](OC[C@]23CCC(=O)C=C2CC[C@@H]2[C@@H]3CC[C@]3(C)[C@@H]([C@H](C)CCCC(C)C)CC[C@@H]23)O[C@H](CO)[C@@H](O)[C@@H]1O`, the IC50 in the test with A549 is 0.97 µM; with MDA-MB-468 it was 0.71 µM; in the test on DU-4475, 2.44 µM; in test [1], 1.35 µM; with Plasmodium falciparum it was more than 40 µM; in [5], more than 40 µM. Further, the IC50 was 1.01 µM in the test on MDA-MB-231; 1.45 µM in the test with CCRF-CEM; 2.4 µM in the test on PC-3; 1.35 µM in the test with DU-145; 2.23 µM in the test on HCT-116; 1.48 µM in [2]. Further, the half-maximal inhibitory concentration (IC50) in the test on BT-549 stood at 1.24 µM. Further, the outcome (in test [4]; in the test filed under Homo sapiens [6]; in test [7]) was inactive. For the same compound, the Activity in the test on Staphylococcus aureus was found to be 3.1 µg/mL; in the test on Enterococcus faecium it was 12.5 µg/mL. In the test with Candida albicans, this compound displayed an MIC of 25 mg/L (≈ 41.4 µM).

As for `CC(C)CCC[C@@H](C)[C@H]1CC[C@H]2[C@@H]3CCC4=CC(=O)CC[C@]4(CO)[C@H]3CC[C@]12C`, the IC50 was 3.99 µM with MDA-MB-468; 1 µM in the test on DU-4475; 22.3 µM in the test on MDA-MB-231; 1.96 µM in the test on PC-3; 5.05 µM in the test on DU-145; 20.9 µM with HCT-116. The same compound returned an IC50 in [2] of 15.6 µM.

Regarding `CC(C)CCC[C@@H](C)[C@H]1CC[C@H]2[C@@H]3CCC4=C[C@@H](O)CC[C@]4(C)[C@H]3CC[C@]12C`, the IC50 in the test with MDA-MB-468, in the test with DU-4475, in the test on MDA-MB-231, in the test with PC-3, in the test on DU-145 and with HCT-116 was more than 25 µM in each case. Further, the IC50 in test [2] was more than 25 µM.

For `CC(C)CCC[C@@H](C)[C@H]1CC[C@H]2[C@@H]3CCC4=CC(=O)CC[C@]4(C)[C@H]3CC[C@]12C` [4-CHOLESTEN 3-ONE], the concentration for half-maximal inhibition (IC50) in the test with MDA-MB-468 was 6.09 µM; with DU-4475, 6.74 µM; in the test with MDA-MB-231 it was 13.5 µM; with PC-3, more than 25 µM; in the test on DU-145 it was 20.3 µM; in the test with HCT-116, 9.58 µM. In addition, inhibition in test [2] was half-maximal at 5.96 µM (IC50).

In general, IC50 refers to the concentration at which inhibition is half-maximal. Low readings indicate higher potency, high ones lower potency. What is called MIC is the lowest concentration found to suppress growth. A low value points to inhibition by little substance.

Values taken from ChEMBL document CHEMBL1287727, “Structure and biological evaluation of novel cytotoxic sterol glycosides from the marine red alga Peyssonnelia sp” (Bioorg Med Chem, 2010).
